Measured values as given in ChEMBL document CHEMBL3877325, “Novel salicylanilides from 4,5-dihalogenated salicylic acids: Synthesis, antimicrobial activity and cytotoxicity” (Bioorg Med Chem, 2017).
Values after ≈ are worked out from the molar mass of the structure shown.

Tests used:
Assay type in all cases: functional
[1] = system: Mycobacterium tuberculosis; test: Antimycobacterial activity against multidrug resistant Mycobacterium tuberculosis Praha 1 after 14 days by micromethod; conditions: Praha 1, 336 h
How it was run: (§1)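 Multidrug-resistant M. tuberculosis strains, each inoculated at 10^-3 dilution; 234/2005 is resistant to INH, RIF, rifabutin, streptomycin, ethambutol and ofloxacin. MIC determined by micromethod in Šula's semisynthetic medium at 37 °C after 14 and 21 days. Compounds added from DMSO at 0.5–500 µM.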

[2] = system: Mycobacterium tuberculosis; test: Antimycobacterial activity against multidrug resistant Mycobacterium tuberculosis 242/2015 after 21 days by micromethod; conditions: 242/2015, 504 h; how it was run: as §1
[3] = system: Mycobacterium tuberculosis; test: Antimycobacterial activity against extensively drug resistant Mycobacterium tuberculosis Praha 131 after 21 days by micromethod; conditions: Praha 131, 504 h
How it was run: (§2)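 MIC micromethod in Šula's semisynthetic medium at 37 °C, read after 14 and 21 days. Compounds added as DMSO solutions at 500 down to 0.5 µM (twofold-type series: 500, 250, 125, 62.5, 32, 16, 8, 4, 2, 1, 0.5 µM). Isoniazid standard given in sterile water.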

[4] = system: Mycobacterium tuberculosis; test: Antimycobacterial activity against multidrug resistant Mycobacterium tuberculosis 9449/2007 after 21 days by micromethod; conditions: 9449/2007, 504 h; how it was run: as §1
[5] = system: Mycobacterium tuberculosis; test: Antimycobacterial activity against multidrug resistant Mycobacterium tuberculosis 234/2005 after 14 days by micromethod; conditions: 234/2005, 336 h; how it was run: as §1
[6] = system: Mycobacterium tuberculosis; test: Antimycobacterial activity against multidrug resistant Mycobacterium tuberculosis 242/2015 after 14 days by micromethod; conditions: 242/2015, 336 h; how it was run: as §1
[7] = system: Mycobacterium tuberculosis; test: Antimycobacterial activity against multidrug resistant Mycobacterium tuberculosis 9449/2007 after 14 days by micromethod; conditions: 9449/2007, 336 h; how it was run: as §1
[8] = system: Mycobacterium tuberculosis; test: Antimycobacterial activity against multidrug resistant Mycobacterium tuberculosis 234/2005 after 21 days by micromethod; conditions: 234/2005, 504 h; how it was run: as §1
[9] = system: Mycobacterium tuberculosis; test: Antimycobacterial activity against multidrug resistant Mycobacterium tuberculosis Praha 1 after 21 days by micromethod; conditions: Praha 1, 504 h; how it was run: as §1
[10] = system: Mycobacterium tuberculosis; test: Antimycobacterial activity against multidrug resistant Mycobacterium tuberculosis Praha 4 after 21 days by micromethod; conditions: Praha 4, 504 h; how it was run: as §1
[11] = system: Mycobacterium tuberculosis; test: Antimycobacterial activity against extensively drug resistant Mycobacterium tuberculosis Praha 131 after 14 days by micromethod; conditions: Praha 131, 336 h; how it was run: as §2
[12] = system: Mycobacterium tuberculosis; test: Antimycobacterial activity against multidrug resistant Mycobacterium tuberculosis Praha 4 after 14 days by micromethod; conditions: Praha 4, 336 h; how it was run: as §1

Compound | MIC [1] [µM] | MIC [2] [µM] | MIC [3] [µM] | MIC [4] [µM] | MIC [5] [µM] | MIC [6] [µM] | MIC [7] [µM] | MIC [8] [µM] | MIC [9] [µM] | MIC [10] [µM] | MIC [11] [µM] | MIC [12] [µM]
O=C(Nc1ccc(C(F)(F)F)cc1)c1ccc(Cl)cc1O | 1 (≈ 0.316 µg/mL) | 1 (≈ 0.316 µg/mL) | 2 (≈ 0.631 µg/mL) | 1 (≈ 0.316 µg/mL) | 2 (≈ 0.631 µg/mL) | 1 (≈ 0.316 µg/mL) | 2 (≈ 0.631 µg/mL) | 2 (≈ 0.631 µg/mL) | 1 (≈ 0.316 µg/mL) | 2 (≈ 0.631 µg/mL) | 2 (≈ 0.631 µg/mL) | 1 (≈ 0.316 µg/mL)
O=C(Nc1ccc(C(F)(F)F)cc1)c1cc(Cl)ccc1O | 0.5 (≈ 0.158 µg/mL) | 0.5 (≈ 0.158 µg/mL) | 0.5 (≈ 0.158 µg/mL) | 0.5 (≈ 0.158 µg/mL) | 0.5 (≈ 0.158 µg/mL) | 0.5 (≈ 0.158 µg/mL) | 0.5 (≈ 0.158 µg/mL) | 0.5 (≈ 0.158 µg/mL) | 0.5 (≈ 0.158 µg/mL) | 0.5 (≈ 0.158 µg/mL) | 0.5 (≈ 0.158 µg/mL) | 0.5 (≈ 0.158 µg/mL)
O=C(Nc1ccc(C(F)(F)F)cc1)c1cc(Br)ccc1O | 1 (≈ 0.36 µg/mL) | 2 (≈ 0.72 µg/mL) | 4 (≈ 1.44 µg/mL) | 1 (≈ 0.36 µg/mL) | 2 (≈ 0.72 µg/mL) | 1 (≈ 0.36 µg/mL) | 2 (≈ 0.72 µg/mL) | 4 (≈ 1.44 µg/mL) | 1 (≈ 0.36 µg/mL) | 4 (≈ 1.44 µg/mL) | 2 (≈ 0.72 µg/mL) | 2 (≈ 0.72 µg/mL)
O=C(Nc1ccc(C(F)(F)F)cc1)c1ccc(Br)cc1O | 1 (≈ 0.36 µg/mL) | 1 (≈ 0.36 µg/mL) | 1 (≈ 0.36 µg/mL) | 1 (≈ 0.36 µg/mL) | 1 (≈ 0.36 µg/mL) | 1 (≈ 0.36 µg/mL) | 1 (≈ 0.36 µg/mL) | 2 (≈ 0.72 µg/mL) | 1 (≈ 0.36 µg/mL) | 2 (≈ 0.72 µg/mL) | 1 (≈ 0.36 µg/mL) | 1 (≈ 0.36 µg/mL)
O=C(Nc1ccc(C(F)(F)F)cc1)c1cc(Br)c(Br)cc1O | 1 (≈ 0.439 µg/mL) | 2 (≈ 0.878 µg/mL) | 2 (≈ 0.878 µg/mL) | 1 (≈ 0.439 µg/mL) | 2 (≈ 0.878 µg/mL) | 1 (≈ 0.439 µg/mL) | 2 (≈ 0.878 µg/mL) | 2 (≈ 0.878 µg/mL) | 1 (≈ 0.439 µg/mL) | 2 (≈ 0.878 µg/mL) | 2 (≈ 0.878 µg/mL) | 2 (≈ 0.878 µg/mL)
O=C(Nc1ccc(C(F)(F)F)cc1)c1cc(Br)c(Cl)cc1O | 2 (≈ 0.789 µg/mL) | 2 (≈ 0.789 µg/mL) | 2 (≈ 0.789 µg/mL) | 2 (≈ 0.789 µg/mL) | 2 (≈ 0.789 µg/mL) | 2 (≈ 0.789 µg/mL) | 2 (≈ 0.789 µg/mL) | 2 (≈ 0.789 µg/mL) | 2 (≈ 0.789 µg/mL) | 2 (≈ 0.789 µg/mL) | 2 (≈ 0.789 µg/mL) | 2 (≈ 0.789 µg/mL)
O=C(Nc1ccc(C(F)(F)F)cc1)c1cc(Cl)c(Cl)cc1O | 1 (≈ 0.35 µg/mL) | 1 (≈ 0.35 µg/mL) | 2 (≈ 0.7 µg/mL) | 1 (≈ 0.35 µg/mL) | 1 (≈ 0.35 µg/mL) | 1 (≈ 0.35 µg/mL) | 2 (≈ 0.7 µg/mL) | 2 (≈ 0.7 µg/mL) | 1 (≈ 0.35 µg/mL) | 2 (≈ 0.7 µg/mL) | 1 (≈ 0.35 µg/mL) | 1 (≈ 0.35 µg/mL)
O=C(Nc1ccc(C(F)(F)F)cc1)c1cc(Cl)c(Br)cc1O | 2 (≈ 0.789 µg/mL) | 2 (≈ 0.789 µg/mL) | 2 (≈ 0.789 µg/mL) | 2 (≈ 0.789 µg/mL) | 2 (≈ 0.789 µg/mL) | 2 (≈ 0.789 µg/mL) | 2 (≈ 0.789 µg/mL) | 2 (≈ 0.789 µg/mL) | 2 (≈ 0.789 µg/mL) | 4 (≈ 1.58 µg/mL) | 2 (≈ 0.789 µg/mL) | 2 (≈ 0.789 µg/mL)
NNC(=O)c1ccncc1 [ISONIAZID] | 16 (≈ 2.19 µg/mL) | 16 (≈ 2.19 µg/mL) | 16 (≈ 2.19 µg/mL) | 16 (≈ 2.19 µg/mL) | 16 (≈ 2.19 µg/mL) | 16 (≈ 2.19 µg/mL) | 16 (≈ 2.19 µg/mL) | 32 (≈ 4.39 µg/mL) | 16 (≈ 2.19 µg/mL) | 16 (≈ 2.19 µg/mL) | 16 (≈ 2.19 µg/mL) | 16 (≈ 2.19 µg/mL)
